GPR7 antagonist = GPR7 receptor antagonists, primary screen, cell-based, fluorescence, single concentration; GPR7-expressing cells, fluorescence antagonist assay; inhibition, % at 4.4 µM; 290,000 compounds, 1.1% hits; in the data active means inhibition above about 16%, passing the limit was not always enough;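 further: cells stimulated with the agonist NPW; 0% = agonist with vehicle and 100% = vehicle without agonist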
Target sequence (P48145 whole entry, looked up): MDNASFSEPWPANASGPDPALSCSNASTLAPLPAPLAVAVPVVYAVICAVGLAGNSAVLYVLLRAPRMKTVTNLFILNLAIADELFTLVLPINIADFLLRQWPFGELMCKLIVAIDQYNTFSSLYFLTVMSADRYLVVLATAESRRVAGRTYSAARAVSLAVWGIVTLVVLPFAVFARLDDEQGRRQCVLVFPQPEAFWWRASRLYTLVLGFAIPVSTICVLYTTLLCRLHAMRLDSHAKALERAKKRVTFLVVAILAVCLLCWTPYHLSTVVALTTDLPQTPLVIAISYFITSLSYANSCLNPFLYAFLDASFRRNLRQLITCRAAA
OX1R antag-1 = antagonists of human orexin 1 receptor (OX1R). Orexin/Hypocretin receptor type 1 (Homo sapiens), O43613. OX1R-expressing cells, FRET antagonist read-out. inhibition, % at 6.6 µM. 330,000 compounds, 1.8% hits. AID 485270, 2010; in the data active means inhibition mostly above about 38%, no sharp cut-off; inactive means mostly below about 40%;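 further: 0% = agonist challenge alone and 100% = reference antagonist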
OX1R antag-2 = OX1R (HCRTR1) antagonists, primary screen, fluorescence, CHO/OX1R cells, Fluo-8 calcium, orexin A; AID 434989, 2010; Orexin/Hypocretin receptor type 1 (Homo sapiens), O43613; Fluo-8 calcium fluorescence; 330,000 compounds, 0.43% hits; inhibition, % at 5 µM;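 active means inhibition above its plate's threshold, mean inhibition of all tested compounds on the plate plus 3 SD, cut at about 37% in these data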;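 further: 0% = orexin A challenge wells and 100% = SB-334867-A antagonist wells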
CHO parental Ca = ATP-evoked calcium signal inhibitors, parental CHO, primary screen, counter-screen for OX1R antagonist project, cell-based, fluorescence, Fluo-8 calcium dye | parental CHO-K1, ATP-induced calcium, Fluo-8 fluorescence | inhibition, % at 5.6 µM | 330,000 compounds, 0.63% hits;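 active means inhibition above that plate's mean sample inhibition plus 3 SD, cut at about 26% in these data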;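 further: 0% = ATP-challenged DMSO wells and 100% = DMSO wells without ATP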
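Test system: parental CHO cells; detection: calcium-sensitive Fluo-8 fluorescence; evaluation: percent inhibition of calcium signal; also added: ATP as calcium-mobilizing challenge; repeats: one well per compound; control set: ATP-challenged DMSO wells low, unchallenged DMSO wells high; compound: single nominal dose of 5.6 µM per compound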
GalR3 antag = GalR3 antagonists in HEK293 cells, primary screen, cell-based, fluorescence readout | 360,000 compounds, 0.44% hits | Galanin receptor type 3 (Homo sapiens), O60755 | inhibition, % at 3 µM | HEK293 GalR3-CNG cAMP membrane potential fluorescence; galR3 body fused to GalR1 C-terminus;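 active means inhibition above the screen-wide average plus 3 SD, cut at about 13% in these data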;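 further: forskolin and galanin both at EC90 stimulate the cells; cAMP rise reported by CNG channel membrane potential dye signal; 0% = forskolin plus galanin with DMSO and 100% = forskolin alone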
Target sequence (O60755 1-299 limits assumed): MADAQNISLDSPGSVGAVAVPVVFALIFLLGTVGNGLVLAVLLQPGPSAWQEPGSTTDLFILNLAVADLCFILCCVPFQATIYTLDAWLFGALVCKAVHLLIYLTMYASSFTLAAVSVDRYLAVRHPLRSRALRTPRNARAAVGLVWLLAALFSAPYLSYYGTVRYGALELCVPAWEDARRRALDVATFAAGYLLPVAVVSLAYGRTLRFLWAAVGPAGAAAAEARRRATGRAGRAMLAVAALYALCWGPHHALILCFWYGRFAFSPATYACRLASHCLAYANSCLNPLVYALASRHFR
Active calls of the source: *; . = no result given. A selection: hits, their analogues and other compounds. The true share with any hit is near 3.1%.

SMILES	GPR7 antagonist	OX1R antag-1	OX1R antag-2	CHO parental Ca	GalR3 antag
COc1ccc(C(C(=O)NC2CCCCC2)N(C(=O)CCl)c2cccc(Cl)c2)cc1 (stereo not given)	-2	11	-15	-12	-3
Cn1c2nc(=O)[nH]c(=O)c-2cc2ccccc21	.	.	.	.	-2
CC1(C(=O)NS(C)(=O)=O)CCN1C(=O)Cc1ccc(Cl)cc1Cl (stereo not given)	.	.	.	.	-7
O=C(Nc1ccc(Br)cn1)c1ccc(Cl)s1	-3	53*	-21	-31	-12
CC(/C=C1\SC(=S)N(CCC(=O)Nc2nc(C)cs2)C1=O)=C\c1ccccc1	-8	-1	-10	-14	-8
CN(C(=O)COC(=O)CCCN1C(=O)c2cccc3cccc(c23)C1=O)C1CCS(=O)(=O)C1 (stereo not given)	.	67*	-23	-12	-4
C=CCn1c(O)c(N=NC(=O)CNC(=O)c2ccncc2)c2ccccc21	4	67*	-12	-12	-7
CC1CCN(C(=O)c2ccc([N+](=O)[O-])o2)CC1	-4	44*	-10	-5	-10
CC(C)CC(C(=O)N1CCc2ccccc2C1)N1C(=O)c2ccccc2C1=O (stereo not given)	20*	28	-30	-23	-6
CCCc1cc2c(cc1NC(=O)c1ccco1)OCO2	-3	6	-8	-10	-6
CCOc1ccc(-n2c(SCc3ccc(C#N)cc3)nnc2-c2cccnc2)cc1	4	27	-35	-30	63*
COc1ccc(N=CC2=C(Nc3ccc(OC)cc3)c3c(C)nn(-c4ccccn4)c3CC2)cc1	-2	20	20	31*	.
Cc1ccc([C@@H]2CC=C(C(=O)O)[C@H](c3ccccc3)N2S(=O)(=O)c2ccccc2C)cc1	.	54*	33	-15	-4
CCOc1ccc(CNC(=O)C2CCN(c3nn4c(=O)cc(C)nc4s3)CC2)cc1	-9	10	-32	-12	-7
COc1cc(-c2ccc3oc(-c4ccsc4)cc(=O)c3c2)cc(OC)c1OC	.	67*	9	-20	-3
c1ccc(-c2nc(NC3CCCC3)c3ccccc3n2)cc1	0	49*	-44	-21	-2
O=C(O)c1cccc2c1C(=O)c1cc(Br)ccc1S2(=O)=O	.	26	1	0	-4
NS(=O)(=O)c1ccc(N/N=C/c2ccc(C(=O)O)cc2)c([N+](=O)[O-])c1	-13	50*	-8	-8	-4
NC(=O)Cn1c(=O)n(CCC(=O)Nc2ccc(F)cc2)c(=O)c2sccc21	-13	11	-10	5	-9
CC1=CC(=O)C=C(C)C1=NOS(=O)(=O)c1ccccc1	40*	.	.	.	-1
COc1ccc(NC(=O)c2c(C(F)(F)F)nn(C)c2SCc2ccccc2Cl)cc1	-19	6	-20	46*	-5
Cc1ccc(C(=O)OCC(=O)NCc2cccs2)cc1S(=O)(=O)N1CCOCC1	-5	11	-28	-6	2
COc1cccc(-c2nc(NCc3ccccc3)c3ccccc3n2)c1O	-17	37*	-9	-1	-8
CCOC(=O)N1CCC(=NNc2ccc(S(N)(=O)=O)cc2[N+](=O)[O-])CC1	-8	59*	-2	-2	0
CC(C)c1cccc(-c2csc(C(C)(O)c3cccc(F)c3)n2)c1 (stereo not given)	.	.	.	.	-6
SMILES	GPR7 antagonist	OX1R antag-1	OX1R antag-2	CHO parental Ca	GalR3 antag
O=C(Nc1ccc(C(F)(F)F)cc1)C1CCCN1S(=O)(=O)c1cccc2cccnc12 (stereo not given)	-12	36*	30	-23	-9
CS(=O)(=O)N1CCN(c2ccc([N+](=O)[O-])c(NCc3ccc(Cl)cc3)c2)CC1	-2	20	-11	0	-1
Cc1cc(C2(c3ccc(O)c(C)c3)C(=O)Nc3ccccc32)ccc1O	-11	13	18	43*	1
O=C(NC1=NCCS1)c1ccc(-c2ccc(Cl)cc2)o1	2	56*	-21	-33	-3
Cc1noc(C)c1-c1ccc(C(=O)Nc2cccc(C(F)(F)F)c2)c2occc12	.	.	.	.	-7
O=[N+]([O-])c1ccc(N=NN(CCO)CCO)cc1	-7	47*	1	-1	-5
COC(CNC(=O)c1cc(-c2ccncc2)nc2ccc(S(=O)(=O)N3CCOCC3)cc12)OC	-8	36	-18	-3	-4
O=C(Cc1ccccc1)Nc1ccc(NC(=O)c2ccco2)cc1Cl	-4	19	-23	-10	-9
O=C(O)Cn1cnc2c(OCc3ccccc3)ncnc21	.	12	-7	-4	-1
COc1cccc(OCCn2cc(C(=O)c3ccco3)c3ccccc32)c1	11	17	46*	26	-4
Cc1ccccc1CS(=O)(=O)c1ncc(Cl)c(C(=O)Nc2ccc(F)cc2)n1	16	40	21	26	-2
C#CCOc1c(/C=C\c2nc(O)c([N+](=O)[O-])c(=O)[nH]2)cc(Br)cc1OC	-12	53*	1	2	-12
COc1cccc(N2C(=O)CC(Nc3ccc(N4CCOCC4)cc3)C2=O)c1 (stereo not given)	2	39*	-6	5	.
O=[N+]([O-])c1ccc2nc(/C=C/c3ccc(Cl)cc3)[nH]c2c1	13	77*	13	29*	-3
CCN(CC(O)Cn1c2ccccc2c2ccccc21)S(=O)(=O)c1ccc(C)cc1 (stereo not given)	-9	11	1	-20	-2
O=C(NCc1ccco1)c1ccc2c(c1)C(=O)c1ccccc1-2	-13	37*	-11	-12	-4
CCOC(=O)c1c(NC(=O)COC(=O)c2cc(OC)c(OC)cc2[N+](=O)[O-])sc(C)c1C	-8	1	-24	-20	-3
O=C(NCC1CCCN1S(=O)(=O)c1ccccc1)c1cccc(Cl)c1 (stereo not given)	.	60*	-7	-4	5
CCCC(=O)Nc1ccc(NC(=S)NC(=O)c2ccccc2[N+](=O)[O-])cc1	12	10	-31	-4	-5
O=C(Cc1ccc(N2CCNC2=O)cc1)N1CCCC(Nc2cccc(F)c2)C1 (stereo not given)	7	4	-78	-13	4
O=C(Cn1nc(C(=O)O)c2ccccc2c1=O)Nc1cccc(S(=O)(=O)N2CCCC2)c1	.	.	.	.	8
CCN(C(=O)COC(=O)CCCN1C(=O)c2cccc3cccc(c23)C1=O)C1CCS(=O)(=O)C1 (stereo not given)	.	53*	-19	-9	-4
O=C(Nc1ccc(Cl)cc1)c1cc2c(cc1O)[nH]c1ccccc12	43*	52*	55*	72*	-4
COc1cc(/C=C2\SC(=Nc3ccccc3)NC2=O)cc(Cl)c1O	18	49*	61*	39*	-9
Cc1ccsc1C(=O)OCC(=O)NCCCc1ccccc1	14	4	-15	-26	-7
O=C(NCC1CCCO1)C1CC(=O)N(c2ccccc2)C1 (stereo not given)	-3	11	-13	2	-6
COc1ccccc1CC(=O)Nc1ccc([N+](=O)[O-])cc1O	29*	33	15	1	0

Screening results from PubChem BioAssay.
